Source: ChEMBL document CHEMBL4373649, “Novel antimycobacterial C-21 amide derivatives of the antibiotic fusidic acid: synthesis, pharmacological evaluation and rationalization of media-dependent activity using molecular docking studies in the binding site of human serum albumin” (Medchemcomm, 2019)
pIC50: −log10 of the molar value. Values after ≈ are worked out from the molar mass of the structure shown.

Key:
[1] = system: Mycobacterium tuberculosis; assay: Antimycobacterial activity against Mycobacterium tuberculosis H37RvMA ATCC 27294 cultured in protein-based Middlebrook 7H9 medium supplemented with glucose, albumin-dextrose-catalase and Tween 80 assessed as inhibition of bacterial growth incubated for 7 days in by alamar blue staining based assay; assay type: functional; conditions: H37RvMA ATCC 27294, 168 h
In short: (§1)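 Broth microdilution MIC90 assay against H37RvMa (ATCC 27294). Culture grown to OD600 0.6–0.7, diluted 1:500. Compounds come from 10 mM DMSO stocks and are run as duplicate two-fold dilutions over 10 wells. Plates incubated at 37 °C, 5% CO2, humidified. AlamarBlue added on day 7 and incubated 24 h more, then read on day 8, visually (blue = no growth) or by fluorescence (excitation 540 nm).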

[2] = system: Mycobacterium tuberculosis; assay: Antimycobacterial activity against Mycobacterium tuberculosis H37RvMA ATCC 27294 cultured in non protein-based Middlebrook 7H9 medium supplemented with glucose-casitone-tyloxapol assessed as inhibition of bacterial growth incubated for 7 days in by alamar blue staining based assay; assay type: functional; conditions: H37RvMA ATCC 27294, 168 h
In short: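 Medium is 7H9 with 0.03% Casitone, 0.4% glucose and 0.05% Tyloxapol. H37RvMa is grown to OD600 0.6–0.7 and diluted 1:500. Duplicate two-fold dilutions over 10 wells come from 10 mM DMSO stocks. Incubation at 37 °C, 5% CO2. AlamarBlue added on day 7. The MIC90 is the lowest concentration with no visible growth on day 8, or is read by fluorescence.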

CHO-K1 = assay: Cytotoxicity against CHOK1 cells assessed as reduction in cell viability incubated for 48 hrs by MTT assay; assay type: cell-based; conditions: Cricetulus griseus, CHO-K1, 48 h
In short: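 CHO-K1 cells seeded at 10^5 cells/well 24 h before exposure, medium then replaced with fresh medium containing compound; 48 h at 37 °C, 5% CO2, MTT added at 44 h for 4 h, formazan dissolved in DMSO, OD read at 540 nm. Triplicates; DMSO stocks 2 mg/mL, poorly soluble samples as suspensions; emetine reference; IC50 from non-linear dose-response fit.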

[3] = system: Mycobacterium tuberculosis; assay: Antimycobacterial activity against Mycobacterium tuberculosis; assay type: functional; in short: as §1
[4] = Protein binding in human serum; assay type: ADME, cell-free; conditions: read-out: PB

Row | Compound | MIC90 [1] [µM] | MIC90 [2] [µM] | pIC50 (CHO-K1) | MIC90 [3] [µM] | fraction unbound [4]
1 | COc1ccccc1NC(=O)/C(CCC=C(C)C)=C1\[C@@H](OC(C)=O)C[C@@]2(C)[C@H]1C[C@@H](O)[C@H]1[C@@]3(C)CC[C@@H](O)[C@@H](C)[C@@H]3CC[C@@]12C | 43.2 (≈ 26.9 µg/mL) | 6.2 (≈ 3.86 µg/mL) | 4.34 | – | –
2 | CC(=O)O[C@H]1C[C@@]2(C)[C@@H](C[C@@H](O)[C@H]3[C@@]4(C)CC[C@@H](O)[C@@H](C)[C@@H]4CC[C@@]32C)/C1=C(\CCC=C(C)C)C(=O)Nc1ccc(F)cc1 | 125 (≈ 76.2 µg/mL) | 125 (≈ 76.2 µg/mL) | 4.40 | – | –
3 | CC(=O)O[C@H]1C[C@@]2(C)[C@@H](C[C@@H](O)[C@H]3[C@@]4(C)CC[C@@H](O)[C@@H](C)[C@@H]4CC[C@@]32C)/C1=C(\CCC=C(C)C)C(=O)N[C@H](C)c1ccccc1Cl | > 125 | 10.1 (≈ 6.61 µg/mL) | 4.74 | – | –
4 | CC(=O)O[C@H]1C[C@@]2(C)[C@@H](C[C@@H](O)[C@H]3[C@@]4(C)CC[C@@H](O)[C@@H](C)[C@@H]4CC[C@@]32C)/C1=C(\CCC=C(C)C)C(=O)N[C@H](C)c1ccc(F)cc1 | > 125 | > 125 | 5.08 | – | –
5 | CC(=O)O[C@H]1C[C@@]2(C)[C@@H](C[C@@H](O)[C@H]3[C@@]4(C)CC[C@@H](O)[C@@H](C)[C@@H]4CC[C@@]32C)/C1=C(\CCC=C(C)C)C(=O)NCc1ccc(S(N)(=O)=O)cc1 | 62.3 (≈ 42.7 µg/mL) | 2.71 (≈ 1.86 µg/mL) | 4.52 | – | –
6 | CC(=O)O[C@H]1C[C@@]2(C)[C@@H](C[C@@H](O)[C@H]3[C@@]4(C)CC[C@@H](O)[C@@H](C)[C@@H]4CC[C@@]32C)/C1=C(\CCC=C(C)C)C(=O)N[C@@H](C)c1ccc(F)cc1 | > 125 | 7.59 (≈ 4.84 µg/mL) | 4.32 | – | –
7 | COC(=O)[C@H](NC(=O)/C(CCC=C(C)C)=C1\[C@@H](OC(C)=O)C[C@@]2(C)[C@H]1C[C@@H](O)[C@H]1[C@@]3(C)CC[C@@H](O)[C@@H](C)[C@@H]3CC[C@@]12C)c1ccccc1 | 38.8 (≈ 25.8 µg/mL) | 7.1 (≈ 4.71 µg/mL) | 4.37 | – | –
8 | CC(=O)O[C@H]1C[C@@]2(C)[C@@H](C[C@@H](O)[C@H]3[C@@]4(C)CC[C@@H](O)[C@@H](C)[C@@H]4CC[C@@]32C)/C1=C(\CCC=C(C)C)C(=O)Nc1ccc(O)cc1 | > 125 | 6.9 (≈ 4.19 µg/mL) | 4.34 | – | –
9 | CC(=O)O[C@H]1C[C@@]2(C)[C@@H](C[C@@H](O)[C@H]3[C@@]4(C)CC[C@@H](O)[C@@H](C)[C@@H]4CC[C@@]32C)/C1=C(\CCC=C(C)C)C(=O)N[C@@H](C)c1ccccc1 | > 125 | 8.9 (≈ 5.52 µg/mL) | 4.34 | – | –
10 | COc1ccc(NC(=O)/C(CCC=C(C)C)=C2\[C@@H](OC(C)=O)C[C@@]3(C)[C@H]2C[C@@H](O)[C@H]2[C@@]4(C)CC[C@@H](O)[C@@H](C)[C@@H]4CC[C@@]23C)cc1 | > 125 | > 125 | 4.33 | – | –
11 | CC(=O)O[C@H]1C[C@@]2(C)[C@@H](C[C@@H](O)[C@H]3[C@@]4(C)CC[C@@H](O)[C@@H](C)[C@@H]4CC[C@@]32C)/C1=C(\CCC=C(C)C)C(=O)N[C@@H](C)c1ccccc1Cl | 41.5 (≈ 27.2 µg/mL) | 9.8 (≈ 6.41 µg/mL) | 4.35 | – | –
12 | CC(=O)O[C@H]1C[C@@]2(C)[C@@H](C[C@@H](O)[C@H]3[C@@]4(C)CC[C@@H](O)[C@@H](C)[C@@H]4CC[C@@]32C)/C1=C(\CCC=C(C)C)C(=O)N[C@@H](C)C1CCCCC1 | > 125 | 4.5 (≈ 2.82 µg/mL) | 4.35 | – | –
13 | CC(=O)O[C@H]1C[C@@]2(C)[C@@H](C[C@@H](O)[C@H]3[C@@]4(C)CC[C@@H](O)[C@@H](C)[C@@H]4CC[C@@]32C)/C1=C(\CCC=C(C)C)C(=O)NCc1ccc(O)cc1 | 125 (≈ 77.7 µg/mL) | 125 (≈ 77.7 µg/mL) | < 4.30 | – | –
14 | CC(=O)O[C@H]1C[C@@]2(C)[C@@H](C[C@@H](O)[C@H]3[C@@]4(C)CC[C@@H](O)[C@@H](C)[C@@H]4CC[C@@]32C)/C1=C(\CCC=C(C)C)C(=O)N[C@H](C)c1ccccc1 | > 125 | 11 (≈ 6.82 µg/mL) | 4.32 | – | –
15 | CC(=O)O[C@H]1C[C@@]2(C)[C@@H](C[C@@H](O)[C@H]3[C@@]4(C)CC[C@@H](O)[C@@H](C)[C@@H]4CC[C@@]32C)/C1=C(\CCC=C(C)C)C(=O)NC1(c2ccccc2)CC1 | > 125 | 13.9 (≈ 8.78 µg/mL) | 4.43 | – | –
16 | CC(=O)O[C@H]1C[C@@]2(C)[C@@H](C[C@@H](O)[C@H]3[C@@]4(C)CC[C@@H](O)[C@@H](C)[C@@H]4CC[C@@]32C)/C1=C(\CCC=C(C)C)C(=O)Nc1ccc(C)cc1 | 125 (≈ 75.7 µg/mL) | > 125 | < 4.30 | – | –

Row | Compound | MIC90 [1] [µM] | MIC90 [2] [µM] | pIC50 (CHO-K1) | MIC90 [3] [µM] | fraction unbound [4]
17 | CC(=O)O[C@H]1C[C@@]2(C)[C@@H](C[C@@H](O)[C@H]3[C@@]4(C)CC[C@@H](O)[C@@H](C)[C@@H]4CC[C@@]32C)/C1=C(\CCC=C(C)C)C(=O)NCc1ccc(F)cc1 | 125 (≈ 78 µg/mL) | > 125 | 4.40 | – | –
18 | CC(=O)O[C@H]1C[C@@]2(C)[C@@H](C[C@@H](O)[C@H]3[C@@]4(C)CC[C@@H](O)[C@@H](C)[C@@H]4CC[C@@]32C)/C1=C(\CCC=C(C)C)C(=O)N[C@@H](C(N)=O)c1ccccc1 | 15.7 (≈ 10.2 µg/mL) | 9.1 (≈ 5.9 µg/mL) | < 4.30 | – | –
19 | COc1cccc(NC(=O)/C(CCC=C(C)C)=C2\[C@@H](OC(C)=O)C[C@@]3(C)[C@H]2C[C@@H](O)[C@H]2[C@@]4(C)CC[C@@H](O)[C@@H](C)[C@@H]4CC[C@@]23C)c1 | > 125 | > 125 | 4.37 | – | –
20 | CC(=O)O[C@H]1C[C@@]2(C)[C@@H](C[C@@H](O)[C@H]3[C@@]4(C)CC[C@@H](O)[C@@H](C)[C@@H]4CC[C@@]32C)/C1=C(\CCC=C(C)C)C(=O)NCc1ccccc1 | 125 (≈ 75.7 µg/mL) | > 125 | 4.36 | – | –
21 | CC(=O)O[C@H]1C[C@@]2(C)[C@@H](C[C@@H](O)[C@H]3[C@@]4(C)CC[C@@H](O)[C@@H](C)[C@@H]4CC[C@@]32C)/C1=C(\CCC=C(C)C)C(=O)N[C@H](C)C1CCCCC1 | > 125 | 7.45 (≈ 4.66 µg/mL) | < 4.30 | – | –
22 | CC(=O)O[C@H]1C[C@@]2(C)[C@@H](C[C@@H](O)[C@H]3[C@@]4(C)CC[C@@H](O)[C@@H](C)[C@@H]4CC[C@@]32C)/C1=C(\CCC=C(C)C)C(=O)NCc1ccc(C)cc1 | 125 (≈ 77.5 µg/mL) | > 125 | < 4.30 | – | –
23 | CC(=O)O[C@H]1C[C@@]2(C)[C@@H](C[C@@H](O)[C@H]3[C@@]4(C)CC[C@@H](O)[C@@H](C)[C@@H]4CC[C@@]32C)/C1=C(\CCC=C(C)C)C(=O)NC(C)c1ccc(F)cc1 (mixture of isomers) | > 125 | 19.8 | 4.34 | – | –
24 | CC(=O)O[C@H]1C[C@@]2(C)[C@@H](C[C@@H](O)[C@H]3[C@@]4(C)CC[C@@H](O)[C@@H](C)[C@@H]4CC[C@@]32C)/C1=C(\CCC=C(C)C)C(=O)NC(C)c1ccncc1 (mixture of isomers) | 125 | 13 | < 4.30 | – | –
25 | CC(=O)O[C@H]1C[C@@]2(C)[C@@H](C[C@@H](O)[C@H]3[C@@]4(C)CC[C@@H](O)[C@@H](C)[C@@H]4CC[C@@]32C)/C1=C(\CCC=C(C)C)C(=O)NC(C)c1ccc(C)cc1 (mixture of isomers) | > 125 | 2.91 | 4.32 | – | –
26 | CC(=O)O[C@H]1C[C@@]2(C)[C@@H](C[C@@H](O)[C@H]3[C@@]4(C)CC[C@@H](O)[C@@H](C)[C@@H]4CC[C@@]32C)/C1=C(\CCC=C(C)C)C(=O)NC(C)c1cnccn1 (mixture of isomers) | 62.5 | 17.5 | < 4.30 | – | –
27 | CC(=O)O[C@H]1C[C@@]2(C)[C@@H](C[C@@H](O)[C@H]3[C@@]4(C)CC[C@@H](O)[C@@H](C)[C@@H]4CC[C@@]32C)/C1=C(\CCC=C(C)C)C(=O)NC(C)c1cccnc1 (mixture of isomers) | > 125 | 17.9 | < 4.30 | – | –
28 | CC(=O)O[C@H]1C[C@@]2(C)[C@@H](C[C@@H](O)[C@H]3[C@@]4(C)CC[C@@H](O)[C@@H](C)[C@@H]4CC[C@@]32C)/C1=C(\CCC=C(C)C)C(=O)NC(C)c1ccc(Cl)c(Cl)c1 (mixture of isomers) | 32.3 | 7.2 | < 4.30 | – | –
29 | CC[C@H]1CN2CCc3cc(OC)c(OC)cc3[C@@H]2C[C@@H]1C[C@H]1NCCc2cc(OC)c(OC)cc21 [EMETINE] | – | – | 7.70 | – | –
30 | CC(=O)O[C@H]1C[C@@]2(C)[C@@H](C[C@@H](O)[C@H]3[C@@]4(C)CC[C@@H](O)[C@@H](C)[C@@H]4CC[C@@]32C)/C1=C(\CCC=C(C)C)C(=O)O [FUSIDIC ACID] | 9.25 (≈ 4.78 µg/mL) | 0.24 (≈ 0.124 µg/mL) | – | 31 (≈ 16 µg/mL) | 0.03 to 0.05
31 | CO[C@H]1/C=C/O[C@@]2(C)Oc3c(C)c(O)c4c(O)c(c(/C=N/N5CCN(C)CC5)c(O)c4c3C2=O)NC(=O)/C(C)=C\C=C\[C@H](C)[C@H](O)[C@@H](C)[C@@H](O)[C@@H](C)[C@H](OC(C)=O)[C@@H]1C [RIFAMPIN] | 0.009 (≈ 0.00741 µg/mL) | 0.02 (≈ 0.0165 µg/mL) | – | – | –
